A word on the efflux ratio: it is the permeability from basolateral to apical divided by that in the opposite direction, in the common usage. The term IC50 denotes the concentration at which inhibition is half-maximal. Read a low IC50 as higher potency.

Active and inactive are the calls of the source. The rule behind the calls is not given here.

For data set [1], the system named is Caco-2. Briefly: Induction of apoptosis in human Caco2 cells assessed as late apoptotic cells at 0.05 uM after 24 hrs by Annexin V/propidium iodide staining-based flow cytometric analysis (reference value: 2.20 +/- 0.77%). The class given is functional.
Data set [2] has as its system Caco-2. As to the kind of experiment: Induction of apoptosis in human Caco2 cells assessed as necrotic cells at 0.05 uM after 48 hrs by Annexin V/propidium iodide staining-based flow cytometric analysis (reference value: 0.41 +/- 0.02%). The class given is functional. (In general: Flow cytometry measures light scatter and fluorescence of single cells or particles in a stream.)

The test system of data set [3] is Caco-2. As to the kind of experiment: Induction of apoptosis in human Caco2 cells assessed as early apoptotic cells at 0.5 uM after 24 hrs by Annexin V/propidium iodide staining-based flow cytometric analysis (reference value: 0.72 +/- 0.03%). In kind it is functional.
In data set [4] the test system is MDA-MB-231. Briefly: Induction of apoptosis in human MDA-MB-231 cells assessed as inhibition of DNA synthesis at 0.8 to 1.6 uM after 24 hrs by BrdU staining-based ELISA. The class given is functional, cell-based. Put shortly: (§1)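 BrdU colorimetric cell proliferation ELISA. Cells seeded at 25,000 per well, compounds added 24 h after seeding and incubated 24 h. Cells fixed and the immunoassay run per kit. Absorbance read at 370-492 nm over 3 intervals of 5 min; absorbance difference proportional to BrdU incorporation. Mean of three separate experiments in triplicate, compared with untreated control.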

Data set [5] deals with Caco-2. Briefly: Induction of apoptosis in human Caco2 cells assessed as vital cells at 0.5 uM after 48 hrs by Annexin V/propidium iodide staining-based flow cytometric analysis (reference value: 96.67 +/- 1.02%). In kind it is functional.
The subject of data set [6] is HeLa. Briefly: Induction of apoptosis in human HeLa cells assessed as p53 phosphorylation at Ser15 by Western blotting analysis. The class given is functional, cell-based. The procedure, abridged:
(§2)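 Cells treated 24 h. About 10^6 cells lysed on ice 15 min in Hepes pH 7.4/Triton X-100 buffer with phosphatase and protease inhibitors, then spun 13,000 × g. 30 µg protein run on 12% SDS-PAGE and blotted to nitrocellulose. Primary anti-phospho-p53 (Ser15) and anti-p53 at 1:1000 for 2 h at room temperature, then HRP secondary and ECL densitometry. Results referred to untreated control.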
(A western blot detects proteins with antibodies after separation by electrophoresis.)

A short description of data set [7]: Effective permeability in Wistar rat small intestine at 50 uM measured after 5 mins in every 5 min interval up to 30 mins. In kind it is ADME, tissue-based. The settings on record: not told, read-out: Peff. Put shortly: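 In situ intestinal perfusion in male Wistar rats fasted 2 h with water allowed. Anaesthesia with diazepam (1.67 mg/kg), ketamine (50 mg/kg) and atropine (1 mg/kg); animals kept at 37 °C. Perfusate sampled every 5 min from 5 to 30 min; absorption rate constant and Peff derived.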

Data set [8] is described as follows: Efflux ratio of effective permeability from basolateral to apical side over apical to basolateral side in human Caco2 cells at 10 to 50 uM after 15 to 90 mins by HPLC analysis. The class given is ADME, cell-based. The settings on record: Caco-2. The procedure, abridged:
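Caco-2 monolayers (400,000 cells per polycarbonate transwell insert, 0.4 µm pores) grown in DMEM for 19-22 days at 37 °C and 5% CO2. TEER was checked before and after each run. Compound was placed on the donor side and buffer on the receiver side, in both apical-to-basal and basal-to-apical directions, at 37 °C with 50 rpm orbital shaking. Receiver samples were taken at 15, 30, 60 and 90 min with buffer replaced, and donor samples at start and end. Analysis was by HPLC; three independent experiments.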

Data set [9] is described as follows: Permeability from basolateral to apical side in human Caco2 cells at 10 to 50 uM after 15 to 90 mins by HPLC analysis. The class given is ADME, cell-based. The settings on record: caco-2, 50 µM. The procedure, abridged:
(§3)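 Caco-2 cells seeded at 400,000 per polycarbonate transwell insert (0.4 μm pore) and grown in DMEM for 19-22 days to confluence at 37°C, 5% CO2. TEER checked before and after each run. Compound in donor chamber, buffer in receiver. Run at 37°C with 50 rpm orbital shaking. Receiver sampled at 15, 30, 60 and 90 min with buffer replacement; donor sampled at start and end. HPLC quantitation; three independent experiments.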

Data set [10] relates to A-375. Briefly: Induction of apoptosis in human A375 cells assessed as inhibition of DNA synthesis after 24 hrs by BrdU staining-based ELISA. In kind it is functional, cell-based. The procedure, abridged: (§4)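 Cells seeded at 25,000/well; compounds added 24 h after seeding at a range of concentrations and incubated 24 h. Cells fixed, then colorimetric BrdU-incorporation ELISA. Absorbance read at 370-492 nm over 3 intervals of 5 min. Mean of three separate experiments with triplicate samples.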
In general terms: Dividing cells build labelled thymidine or BrdU into new DNA.

Data set [11] is described as follows: Cytotoxicity against human Caco2 cells after 24 hrs by MTT assay. The class given is functional, cell-based. As to conditions: Caco-2, 24 h.
Data set [12] has as its system Caco-2. Briefly: Induction of apoptosis in human Caco2 cells assessed as late apoptotic cells at 0.5 uM after 48 hrs by Annexin V/propidium iodide staining-based flow cytometric analysis (reference value: 2.20 +/- 0.77%). In kind it is functional.
The test system of data set [13] is HeLa. Briefly: Induction of apoptosis in human HeLa cells assessed as inhibition of DNA synthesis at 0.8 to 1.6 uM after 24 hrs by BrdU staining-based ELISA. In kind it is functional, cell-based. Put shortly:
as §1

Data set [14] deals with Caco-2. Briefly: Induction of apoptosis in human Caco2 cells assessed as early apoptotic cells at 0.05 uM after 24 hrs by Annexin V/propidium iodide staining-based flow cytometric analysis (reference value: 0.72 +/- 0.03%). The class given is functional.
Data set [15] relates to MDA-MB-231. As to the kind of experiment: Induction of apoptosis in human MDA-MB-231 cells assessed as inhibition of DNA synthesis after 24 hrs by BrdU staining-based ELISA. In kind it is functional, cell-based. Put shortly:
as §4

Data set [16] relates to MDA-MB-231. As to the kind of experiment: Induction of apoptosis in human MDA-MB-231 cells assessed as p53 phosphorylation at Ser15 by Western blotting analysis. The class given is functional, cell-based. Put shortly: as §2
Data set [17] is described as follows: Permeability from apical to basolateral side in human Caco2 cells at 10 to 50 uM after 15 to 90 mins by HPLC analysis. In kind it is ADME, cell-based. As to conditions: caco-2, 50 µM. Put shortly:
as §3

Data set [18] has as its system Caco-2. Briefly: Induction of apoptosis in human Caco2 cells assessed as necrotic cells at 0.05 uM after 24 hrs by Annexin V/propidium iodide staining-based flow cytometric analysis (reference value: 0.41 +/- 0.02%). The class given is functional.
For data set [19], the system named is Caco-2. As to the kind of experiment: Induction of apoptosis in human Caco2 cells assessed as necrotic cells at 0.5 uM after 48 hrs by Annexin V/propidium iodide staining-based flow cytometric analysis (reference value: 0.41 +/- 0.02%). In kind it is functional.
In data set [20] the test system is Caco-2. Briefly: Induction of apoptosis in human Caco2 cells assessed as vital cells at 0.05 uM after 24 hrs by Annexin V/propidium iodide staining-based flow cytometric analysis (reference value: 96.67 +/- 1.02%). In kind it is functional.
In data set [21] the test system is Caco-2. As to the kind of experiment: Induction of apoptosis in human Caco2 cells assessed as early apoptotic cells at 0.5 uM after 48 hrs by Annexin V/propidium iodide staining-based flow cytometric analysis (reference value: 0.72 +/- 0.03%). In kind it is functional.
Data set [22] relates to Small intestine. As to the kind of experiment: Effective permeability in Wistar rat small intestine assessed as absorption rate coefficient at 50 uM measured after 5 mins in every 5 min interval up to 30 mins. The class given is ADME, tissue-based. Put shortly:
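Male Wistar rats fasted 2 h with water available, then anaesthetised with diazepam (1.67 mg/kg), ketamine (50 mg/kg) and atropine (1 mg/kg) and kept at 37°C on a heated surface. In situ intestinal perfusion. Perfusate sampled from 5 min at 5 min intervals up to 30 min. Absorption rate constant (Ka) and Peff derived.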

For data set [23], the system named is Caco-2. Briefly: Induction of apoptosis in human Caco2 cells assessed as late apoptotic cells at 0.5 uM after 24 hrs by Annexin V/propidium iodide staining-based flow cytometric analysis (reference value: 2.20 +/- 0.77%). The class given is functional.

With `CC[C@@]1(O)C(=O)OCc2c1cc1n(c2=O)Cc2cc3c(CN(C)C)c(O)ccc3nc2-1.Cl` [TOPOTECAN HYDROCHLORIDE], the Activity is 19.54% in [1]; 2.36% in data set [2]; 4.4% in data set [3]; 38.26% in data set [5]; 53.12% in data set [12]; 5.42% in [14]. The Activity in data set [18] came out at 3.64%; in [19], 2.88%; in data set [20], 71.4%; in data set [21], 5.74%; in [23], 33.98%. Also, the result in data set [4], in [13] and in data set [16] was Active. Also, the result in data set [6] was inactive. Besides, the Papp at 5 min, 50 µM in data set [7] came out at 55.8 ×10⁻⁶ cm/s. Moreover, in [8], the efflux ratio at up to 50 µM is more than 1. Besides, the permeability result in [9] and in data set [17] was “permeable” in each case. The inhibition entry in [10] and in data set [15] was “Dose-dependent effect” in each case. In data set [11], this molecule came in with an IC50 of 119 nM. Further, in data set [22], the Ka was 2.25 h⁻¹.
